≈ marks a conversion by molar mass, not a printed value. Calls of active or inactive are those of the source. No cut-off for these calls is given here.

Three molecules from ChEMBL document CHEMBL1147071, “Bisphosphonates as inhibitors of Trypanosoma cruzi hexokinase: kinetic and metabolic studies” (J Biol Chem, 2007) can be followed below.

In assay [1] the target is T1, Hexokinase (Trypanosoma cruzi, UniProt Q8ST54).
T1 sequence (Q8ST54 whole entry): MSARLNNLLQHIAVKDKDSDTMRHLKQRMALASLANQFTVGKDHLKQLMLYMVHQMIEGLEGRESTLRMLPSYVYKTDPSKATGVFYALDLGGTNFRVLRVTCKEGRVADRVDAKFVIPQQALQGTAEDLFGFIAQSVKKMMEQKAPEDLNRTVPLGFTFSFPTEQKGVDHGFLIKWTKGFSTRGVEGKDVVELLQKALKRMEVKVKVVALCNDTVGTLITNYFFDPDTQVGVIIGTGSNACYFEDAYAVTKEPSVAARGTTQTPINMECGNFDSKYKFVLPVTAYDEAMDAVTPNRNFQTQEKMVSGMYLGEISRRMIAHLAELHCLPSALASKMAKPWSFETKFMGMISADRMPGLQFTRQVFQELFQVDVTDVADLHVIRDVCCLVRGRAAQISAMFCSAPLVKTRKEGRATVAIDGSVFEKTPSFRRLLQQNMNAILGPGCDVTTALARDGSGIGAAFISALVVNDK
The assay can be described thus: Inhibition of glycosomal Trypanosoma cruzi hexokinase in presence of D-glucose, 1 mM ATP and 3 mM MgCl2. An outline of the steps:
(§1)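 Purified intact glycosomes from exponential-phase epimastigotes (latency typically >95%) were permeabilized with digitonin 25 µg mg-1 protein for 1 min, pelleted and resuspended in buffer A (sucrose 225 mM, KCl 20 mM, KH2PO4 10 mM, EDTA 5 mM, Tris-HCl 20 mM, MgCl2 1 mM, pH 7.2). Hexokinase was assayed by coupled NADP+ reduction at 340 nm. Against ATP: 2 mM D-glucose, 3 mM MgCl2. Against glucose: 1 mM ATP, 3 mM MgCl2. Kii and Kis were fitted.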

Assay [2] concerns the target T1, Hexokinase. As to the kind of experiment: Inhibition of glycosomal Trypanosoma cruzi hexokinase in presence of ATP, 2 mM D-glucose and 3 mM MgCl2 by competitive inhibition assay. The procedure, abridged:
as §1

Assay [3] deals with Trypanosoma cruzi. The assay can be described thus: Effect on exogenous cholesterol level in Trypanosoma cruzi epimastigotes at 20 uM. Type of assay: functional. The procedure, abridged:
(§2)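 EP stock epimastigotes grown 120 h in LIT medium with 10% newborn calf serum at 28 °C, with or without compound at the stated concentration. Total lipids were extracted, and free sterols were separated from polar lipids by silicic acid column chromatography. Sterols were quantified by capillary gas-liquid chromatography and mass spectrometry and reported as mass percent of free sterols.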

The test system of assay [4] is Trypanosoma cruzi. The assay can be described thus: Effect on endogenous Ergosta-5,7-dien-3beta-ol level in Trypanosoma cruzi epimastigotes at 20 uM. It is filed as functional. An outline of the steps:
as §2

Assay [5] has as its system Trypanosoma cruzi. The assay can be described thus: Effect on endogenous Ergosta-7-24(24')-dien-3beta-ol level in Trypanosoma cruzi epimastigotes at 20 uM. Type of assay: functional. The procedure, abridged:
as §2

For assay [6], the system named is Trypanosoma cruzi. The assay can be described thus: Inhibition of glucose consumption in Trypanosoma cruzi epimastigotes after 120 hrs. Type of assay: functional, organism-based. An outline of the steps:
(§3)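 Epimastigotes cultured in LIT medium at 28 °C with agitation, with or without 15 µM compound. Cell proliferation, medium glucose and ammonium (enzymatic assays) and medium pH were followed over time. Triplicates.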

Assay [7] has as its system Trypanosoma cruzi. The assay can be described thus: Effect on endogenous Ergosta-5,7-24(24')-trien-3beta-ol level in Trypanosoma cruzi epimastigotes at 20 uM. It is filed as functional. The procedure, abridged:
as §2

In assay [8] the test system is Trypanosoma cruzi. As to the kind of experiment: Effect on endogenous 24-ethyl-5,7-cholesta-dien-3beta-ol level in Trypanosoma cruzi epimastigotes at 20 uM. It is filed as functional. The procedure, abridged: as §2
In assay [9] the test system is Trypanosoma cruzi. The assay can be described thus: Effect on endogenous 24-methyl-5,7,22-cholesta-trien-3beta-ol level in Trypanosoma cruzi epimastigotes at 20 uM. It is filed as functional. The procedure, abridged:
as §2

Assay [10] has as its target T1, Hexokinase. As to the kind of experiment: Inhibition of Trypanosoma cruzi hexokinase in presence of D-glucose, 1 mM ATP and 3 mM MgCl2 by competitive inhibition assay. An outline of the steps: (§4)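 Homogeneous hexokinase purified from exponential-phase epimastigotes. Activity measured spectrophotometrically by coupling to glucose-6-phosphate dehydrogenase and following NADP+ reduction at 340 nm; rates taken from the initial linear slope. Against ATP: 2 mM D-glucose, 3 mM MgCl2. Against D-glucose: 1 mM ATP, 3 mM MgCl2. Substrate and inhibitor were varied, and Kii and Kis were obtained from fitting plus secondary plots.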

In assay [11] the target is T1, Hexokinase. As to the kind of experiment: Inhibition of glycosomal Trypanosoma cruzi hexokinase in presence of D-glucose, 1 mM ATP and 3 mM MgCl2 by competitive inhibition assay. The procedure, abridged:
as §1

Assay [12] has as its system Trypanosoma cruzi. The assay can be described thus: Effect on glucose consumption in digitonin permeablized Trypanosoma cruzi. It is filed as functional, organism-based. The procedure, abridged:
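Resuspended with PEP 6 mM, ADP 6 mM, NaHCO3 7 mM and L-malate 1 mM. Preincubated 60 min at 28 °C with varying compound concentrations before 3 mM D-glucose was added. Medium glucose was assayed enzymatically every 15 min; IC50 determined.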

The target of assay [13] is T1, Hexokinase. The assay can be described thus: Inhibition of Trypanosoma cruzi hexokinase in presence of ATP, 2 mM D-glucose and 3 mM MgCl2. An outline of the steps:
as §4

The test system of assay [14] is Trypanosoma cruzi. The assay can be described thus: Reduction in proliferation of Trypanosoma cruzi epimastigotes at 15 uM. It is filed as functional, organism-based. The procedure, abridged:
as §3

Assay [15] relates to Trypanosoma cruzi. As to the kind of experiment: Effect on endogenous 24-ethyl-5,7,22-cholesta-trien-3beta-ol level in Trypanosoma cruzi epimastigotes at 20 uM. Type of assay: functional. An outline of the steps: as §2
In assay [16] the test system is Trypanosoma cruzi. As to the kind of experiment: Growth inhibition of Trypanosoma cruzi epimastigotes. Type of assay: functional, organism-based. The procedure, abridged:
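EP epimastigotes grown in LIT medium with 10% newborn calf serum at 28 °C, 120 rpm. Compound added from 100-fold stocks at 1-2 × 10^7 cells ml-1. Densities counted by particle counter and hemocytometer. Percent growth factor based on 96 h growth relative to untreated cells; IC50 from non-linear fit; MIC also reported. Triplicates.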

Assay [17] addresses T1, Hexokinase. The assay can be described thus: Inhibition of Trypanosoma cruzi hexokinase in presence of ATP, 2 mM D-glucose and 3 mM MgCl2 by mixed inhibition assay.
For assay [18], the target named is T1, Hexokinase. The assay can be described thus: Inhibition of glycosomal Trypanosoma cruzi hexokinase in presence of ATP, 2 mM D-glucose and 3 mM MgCl2. The procedure, abridged: as §1
Assay [19] deals with Trypanosoma cruzi. The assay can be described thus: Inhibition of glucose consumption in Trypanosoma cruzi epimastigotes after 96 hrs. It is filed as functional, organism-based. The procedure, abridged: as §3
Assay [20] concerns Trypanosoma cruzi. The assay can be described thus: Effect on endogenous 24-ethyl-5,7-cholesta-dien-3beta-ol level in Trypanosoma cruzi epimastigotes at 100 uM. Type of assay: functional. An outline of the steps:
as §2

Assay [21] has as its system Trypanosoma cruzi. As to the kind of experiment: Effect on exogenous cholesterol level in Trypanosoma cruzi epimastigotes at 100 uM. Type of assay: functional. The procedure, abridged: as §2
The subject of assay [22] is Trypanosoma cruzi. As to the kind of experiment: Effect on endogenous 24-ethyl-5,7,22-cholesta-trien-3beta-ol level in Trypanosoma cruzi epimastigotes at 50 uM. Type of assay: functional. An outline of the steps: as §2
Assay [23] has as its target T1, Hexokinase. The assay can be described thus: Inhibition of Trypanosoma cruzi hexokinase in presence of D-glucose, 1 mM ATP and 3 mM MgCl2. The procedure, abridged:
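Hexokinase purified to homogeneity from exponential-phase T. cruzi epimastigotes. Activity was coupled to glucose-6-phosphate dehydrogenase and read as NADP+ reduction at 340 nm, with initial velocity taken from the slope, linear for at least 5 min. D-glucose was varied at fixed inhibitor levels with 1 mM ATP and 3 mM MgCl2. Kii and Kis came from fitting to a mixed-inhibition equation (intercept/slope secondary plots).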

Assay [24] relates to Trypanosoma cruzi. The assay can be described thus: Effect on endogenous 24-ethyl-5,7-cholesta-dien-3beta-ol level in Trypanosoma cruzi epimastigotes at 50 uM. Type of assay: functional. An outline of the steps: as §2
In assay [25] the test system is Trypanosoma cruzi. The assay can be described thus: Effect on exogenous cholesterol level in Trypanosoma cruzi epimastigotes at 50 uM. Type of assay: functional. The procedure, abridged:
as §2

Turning to `O=P(O)(O)C(Nc1cccc(Br)c1)P(=O)(O)O`, the Ki in [1] turned out to be 10.6 µM; in [2], 2.6 µM; in [10] it was 0.4 µM; in [11], 2.9 µM; in [13], 1.2 µM; in assay [17], 0.6 µM. In addition, the Activity is recorded as 21.3% in assay [3]; 18% in assay [4]; 2% in assay [5]; 6% in assay [7]; 3.4% in assay [8]; 31% in [9]. For the same molecule, the Activity in assay [15] is listed as 18.3%. For the same molecule, the outcome in [6] and in assay [14] was Active. In addition, the IC50 came to 1.2 µM in assay [12] and 7 µM in assay [16]. In addition, the MIC in [16] was 20 µM (≈ 6.92 µg/mL).

`CCn1c2ccccc2c2cc(NC(P(=O)(O)O)P(=O)(O)O)ccc21`: the Ki came to 4.3 µM in [1]; 1.2 µM in assay [2]; 1.7 µM in assay [18]; 0.5 µM in assay [10]; 2.4 µM in [11]; 2.8 µM in assay [13]. In addition, the Ki in assay [17] turned out to be 1.7 µM. The Activity amounted to 18.8% in [3]; 26.3% in assay [4]; 3.8% in assay [7]; 8.4% in assay [8]; 23.4% in assay [9]; 19.3% in assay [15]. Moreover, the figures for the IC50 in [12] and in assay [16] were 0.62 µM and 6.4 µM, respectively. Besides, the result in assay [19] and in assay [14] was Active. Also, the MIC in assay [16] worked out at 20 µM (≈ 7.69 µg/mL).

In the case of `O=P(O)(O)C(O)(Cc1ccncc1)P(=O)(O)O`, the Ki was determined as 43.9 µM in assay [1]; 11.4 µM in [2]; 10.5 µM in [18]; 3.3 µM in assay [10]; 3.4 µM in assay [11]; 6 µM in assay [23]. In addition, the figures for the Ki in assay [13] and in [17] were 4.3 µM and 2.8 µM, respectively. The Activity is 6.7% in assay [20]; 93.3% in assay [21]; 14.6% in assay [22]; 14.5% in assay [24]; 70.9% in assay [25]. In addition, the values for the IC50 in assay [12] and in assay [16] were 10.3 µM and 40.6 µM, respectively. This molecule also came in with an MIC in assay [16] of 200 µM (≈ 56.6 µg/mL).
